In PubChem BioAssay AID463210 (The Scripps Research Institute Molecular Screening Center, 2010) one finds activation data, which are given here for 58 compounds.

Hit rate of the full screen: of about 330,000 compounds, about 300 (0.091%) were called active.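 The calls were made as follows: active = percent activation above the screen-wide mean plus 3 SD (cut at about 25% in these data); inactive = the rest.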 Shown is part of a subset that was picked to be rich in actives.

Sequence of Caspase-7 (Homo sapiens) (P55210 whole entry D23A/D198A/D206A): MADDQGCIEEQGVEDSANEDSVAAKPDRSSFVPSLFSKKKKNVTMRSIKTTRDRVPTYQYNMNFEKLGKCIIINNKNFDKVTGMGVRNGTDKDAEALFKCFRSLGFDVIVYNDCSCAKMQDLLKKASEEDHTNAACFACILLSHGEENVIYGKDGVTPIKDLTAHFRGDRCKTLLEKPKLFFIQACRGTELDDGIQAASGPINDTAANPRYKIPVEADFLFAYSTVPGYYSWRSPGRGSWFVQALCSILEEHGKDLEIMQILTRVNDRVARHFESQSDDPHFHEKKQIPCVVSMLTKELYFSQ

The target of this assay is Caspase-7 (Homo sapiens) (UniProt P55210). In words: activation of procaspase-7 enzyme – biochemical, absorbance, HTS, human, counter-screen for procaspase-3 activator project, primary screen (AID 463210). As to conditions: recombinant procaspase-7, Ac-DEVD-pNA absorbance 405 nm; at 8.5 µM; active compounds read high; D23A/D198A/D206A triple mutant, cannot self-cleave; scale: DMSO 0, 5 µM enzyme 100. A digest of the protocol:
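Material: Procaspase-7 triple mutant (PC-7 D3A) | Quantity: 2 µM procaspase-7 mutant as dispensed | Reagent: DEVD-pNA substrate | Times: 1 h preincubation, 2 h reaction | Technique: 405 nm absorbance of p-nitroaniline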
For `CC(C)C(=O)N1CCN(c2nc(-c3ccccc3)c3c(c2C#N)CC(C)(C)OC3)CC1`, the activation is 12.1% (inactive).

For `CC1CCN(C(=O)Cn2nnnc2CN2CCOCC2)CC1`, the activation was 0.88% (inactive). Consider `COc1ccc(-c2sc3ccc(OC)cc3c2C#Cc2ccccn2)cc1`, for which the activation was 25.1% (inactive). Under `CCOc1cc(C(=O)N2CCc3cc(OC)c(OC)cc3C2)ccc1OC(F)F` stands 10.5% (inactive). Under `COc1ccc(CN(C(=O)CSc2nnc(-c3ccc(OC)c(OC)c3)o2)c2ccc(F)cc2)cc1` stands -3.3% (inactive); under `COc1ccc2sc(-c3ccc(S(C)(=O)=O)cc3)c(C#Cc3cncn3C)c2c1`, 32.4% (active).

Consider `N#Cc1ccccc1CN1C(=O)S/C(=C/c2cccn2-c2cccc(C(=O)O)c2)C1=O`, for which the activation was -18.8% (inactive). As to `COc1ccc(CNS(=O)(=O)c2cc(-c3cc(C)no3)ccc2C(C)C)cc1`, the activation is 7.17% (inactive).

Take `CCCCCc1nnc(NC(=O)c2ccc(=O)n(C)n2)s1`: the activation was 9.59% (inactive). Take `COc1ccc(N2CCN(S(=O)(=O)c3cc4c5c(c3)C(C)C(=O)N5CCC4)CC2)cc1` (stereo not drawn): the activation was 4.7% (inactive). Under `CC(OC(=O)c1ccc2noc(-c3ccccc3)c2c1)C(N)=O` (stereo not drawn) stands -10.9% (inactive); under `CC1(c2nnc(Cc3ccccc3)o2)CC(c2ccccc2F)=NO1` (stereo not drawn), -4.57% (inactive); under `O=C1OCCN1C(=O)[C@H]1[C@H](c2ccc(Cl)cc2)C(c2cccc(Cl)c2)=NN1c1ccc(Br)cc1`, 10.5% (inactive).

For the compound `CC1(C)Cc2c(sc(NC(=O)C(=O)NCC3CCCO3)c2C(=O)O)CO1` (stereo not drawn), the activation was 1.97% (inactive).

`COc1ccc(Nc2ncnc3ccc(Br)cc23)c(OC)c1`: the activation is -0.33% (inactive). For `Cc1cc(C)c(S(=O)(=O)NCC2CCC(C(=O)NCc3ccc4c(c3)OCO4)CC2)c(C)c1` (stereo not drawn), the activation is 10.5% (inactive). As to `O=C(NCCS(=O)(=O)N1CCN(c2ccccc2F)CC1)c1ccc(Br)o1`, the activation was 10.8% (inactive). On to `O=C(NC1CCCC1)C(c1ccco1)N(C(=O)c1csnn1)c1ccccc1` (stereo not drawn), for which the activation is 6.3% (inactive). Take `O=C(COc1ccccc1Cl)N1N=C(c2cccs2)CC1c1ccco1` (stereo not drawn): the activation was -20% (inactive). Under `Cc1cc(C)cc(Oc2c(C(F)(F)F)oc3cc(OCC(=O)O)ccc3c2=O)c1` stands -4.44% (inactive). In the case of `CCN(C[C@H]1N[C@@](CC)(C(=O)OC)[C@H]2C(=O)N(C)C(=O)[C@@H]12)C(=O)Nc1ccc(F)cc1`, the activation was 3.05% (inactive).

On to `COc1ccc2c(c1)C(NS(=O)(=O)OCC(Cl)(Cl)Cl)CCC2` (stereo not drawn), for which the activation was -4.56% (inactive). Under `C/C(=N/NC(=O)CSc1ccccn1)c1ccc([N+](=O)[O-])cc1` stands 1.61% (inactive). Under `Nc1ncnc(Nc2cccc(Cl)c2Cl)n1` stands 1.33% (inactive); under `COc1cccc(C(=O)n2ccc(-c3cccs3)n2)c1`, 7.3% (inactive); under `CC(NC(=O)COc1ccc(-c2ccccc2)cc1)C1CCCO1` (stereo not drawn), -7.63% (inactive). For `CC(C(=O)N1CCN(c2ccccc2F)CC1)c1ccc([N+](=O)[O-])cc1` (stereo not drawn) the value was -5.29% (inactive).

In the case of `O=C(O)CCS(=O)(=O)c1ccc(-c2ccccc2)cc1`, the activation was 6.38% (inactive).

For the compound `CNS(=O)(=O)c1cccc(C(=O)NCC2CCCCC2)c1`, the activation is 1.69% (inactive). As to `COC(=O)c1ccc(CN2CCN(CCCc3ccccc3)C(CCO)C2)cc1` (stereo not drawn), the activation was 2.25% (inactive). For `CN1CCN(C(=O)C2=C[C@H](c3ccc4c(c3)OCO4)C[C@H](OCc3ccc(CO)cc3)O2)CC1` the value was 0.27% (inactive); for `CCc1c(C)c2ccc(OC3CCCCC3=O)cc2oc1=O` (stereo not drawn), 4.02% (inactive). Consider `CCCCCCCCCCOC(=O)Cn1c(COc2ccc(C)cc2)[n+](C)c2ccccc21`, for which the activation was 0.03% (inactive). For `CCN(C(=O)COC(=O)c1ccc(COc2ccc3c(C)cc(=O)oc3c2)cc1)C1CCS(=O)(=O)C1` (stereo not drawn) the value was 11% (inactive); for `COc1ccc(S(=O)(=O)NCCOc2ccccc2)cc1F`, -0.02% (inactive); for `CCCNC(=S)N1CCCC(c2nc3ccccc3[nH]2)C1` (stereo not drawn), 6.91% (inactive). Under `COc1ccc(Nc2ncnc3sc(-c4ccccc4)cc23)c(OC)c1` stands 47.3% (active); under `COc1ccc(C(O)(C2CCCCC2)C(CN2CCCC2)c2ccccc2)cc1` (stereo not drawn), 0.02% (inactive); under `Cc1ccc(S(=O)(=O)NCCC(=O)OCC(=O)N(C)c2ccccc2)cc1`, 1.61% (inactive).

`CCn1c2ccccc2c2cc(NC(=O)C/C(C)=N/NC(=O)c3ccccc3N)ccc21`: the activation was -4.21% (inactive).

Take `Nc1cccc2c1C(=O)N(Cc1nnc(-c3ccccc3Br)o1)C2=O`: the activation is 64.5% (active). With `O=C(NC1CCc2ccccc21)C12CN(Cc3ccccc3)CC1C(c1cccc([N+](=O)[O-])c1)=NO2` (stereo not drawn), the activation was 7.39% (inactive).

Turning to `CCCc1c(C(=O)N/N=C(\C)CCc2ccc(OC)cc2)nnn1-c1nonc1N`, the activation is 2.5% (inactive). For `CCCCn1c(-c2cccc(C)c2)nc2cc3[nH]c(=O)c(C(C)C)nc3cc21` the value was 11.3% (inactive); for `CC1(C)Cc2c(C#N)c(SCc3nc4ccccc4[nH]3)nc(N3CCOCC3)c2CO1`, 33% (active); for `O=S(=O)(Oc1ccccc1C(=S)N1CCOCC1)c1ccc(Cl)cc1`, 5.11% (inactive). For `Cc1ccc(S(=O)(=O)N2CCC3(CC2)OCCO3)c(C)c1` the value was 7.32% (inactive); for `COc1ccccc1N=Cc1c(O)c2ccccc2oc1=O`, 50.8% (active); for `Cc1ccc2c(C)c(C(=O)N3CCN(c4ccncc4)CC3)oc2c1C`, 0% (inactive). Consider `CCOc1cc(C(=O)Nc2c(C)ccc3nsnc23)cc(OCC)c1OCC`, for which the activation is -0.81% (inactive). `COc1ccc(-c2onc3ccc(C(C)=O)cc23)cc1`: the activation is 68.7% (active). For `CCC(CC)NC(=O)CSc1nnc(-c2c[nH]c3ccccc23)o1`, the activation is -2.98% (inactive). For `COc1ccc(OC)c(S(=O)(=O)Nc2cccc(-c3ccc4nncn4n3)c2)c1` the value was 5.81% (inactive). For `CN(C(=O)CCNC(=O)Cn1ccc2ccccc2c1=O)c1ccc(Br)cc1` the value was 4.82% (inactive); for `O=C(CCn1nnc2ccccc2c1=O)N[C@@H](Cc1c[nH]c2ccccc12)C(=O)O`, 9.07% (inactive); for `CNS(=O)(=O)c1cccc(C(=O)NC2CCCc3ccccc32)c1` (stereo not drawn), 38.5% (active).

As for `CCOC(=O)N1CCN(C(=O)c2ccccc2SCC(=O)NCC2CCCCC2)CC1`, the activation was -1.95% (inactive).

On to `C=CCN1CN(S(=O)(=O)c2ccc(OC)cc2)c2nc3ccccc3nc21`, for which the activation was 10.1% (inactive).
